Results taken from ChEMBL document CHEMBL2311397, “Design and synthesis of cyclopropylamide analogues of combretastatin-A4 as novel microtubule-stabilizing agents” (J Med Chem, 2013).

How the values were obtained:
Assay type in all cases: functional, cell-based
[1] = tested on: SW480; test: Cytotoxicity against human SW480 cells after 48 hrs by MTT assay
Summary of the method: (§1)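 Log-phase cells (40000–50000 cells/mL) grown in DMEM with 10% fetal calf serum (5% CO2, 37 °C) and exposed 48 h to five concentrations, 3–5 replicates. Read-out was MTT with absorbance at 570 nm; IC50 reported as mean ± SD of three independent experiments. Resistant A549 and HeLa sublines were made by stepwise paclitaxel selection; resistance index = IC50(resistant)/IC50(sensitive).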

[2] = tested on: A549; test: Cytotoxicity against human A549 cells after 48 hrs by MTT assay; summary of the method: as §1
[3] = tested on: K562; test: Cytotoxicity against human K562 cells after 48 hrs by MTT assay; summary of the method: as §1
[4] = tested on: HeLa; test: Cytotoxicity against human HeLa cells after 48 hrs by MTT assay; summary of the method: as §1
[5] = Cytotoxicity against human QGY cells after 48 hrs by MTT assay; summary of the method: as §1

Compound	IC50 ([1]; sw480) [µM]	IC50 ([2]; a549) [µM]	IC50 ([3]; k562) [µM]	IC50 ([4]; hela) [µM]	IC50 ([5]; qgy) [µM]	IC50 ([2]; Homo sapiens, A549, 48 h) [µM]	IC50 ([3]; Homo sapiens, K562, 48 h) [µM]	IC50 ([4]; Homo sapiens, HeLa, 48 h) [µM]	IC50 ([5]; Homo sapiens, QGY, 48 h) [µM]	IC50 ([1]; Homo sapiens, SW480, 48 h) [µM]
CCOC(=O)C1(C(=O)Nc2cccc(Cl)c2)CC1c1cc(OC)c(OC)c(OC)c1 (stereo in doubt; trans)	28.7	45.2	> 100	> 100	> 100					
CCOC(=O)C1(C(=O)NCCc2ccccc2F)CC1c1cc(OC)c(OC)c(OC)c1 (cis isomer)	86.3					27.3	> 100	58.2	34.1	
CCOC(=O)C1(C(=O)Nc2ccccc2[N+](=O)[O-])CC1c1cc(OC)c(OC)c(OC)c1 (trans isomer)	31.8	30.9	> 100	35.1	> 100					
CCOC(=O)C1(C(=O)Nc2cccc([N+](=O)[O-])c2)CC1c1cc(OC)c(OC)c(OC)c1 (stereo in doubt; cis)	> 100					76.4	> 100	59.4	> 100	
CCOC(=O)C1(C(=O)NCc2ccc(OC)cc2)CC1c1cc(OC)c(OC)c(OC)c1 (trans isomer)		73.8								
COc1cc([C@@H]2C[C@]2(CO)C(=O)NCc2ccc(C)cc2)cc(OC)c1OC						10.5	> 100	17.4	25.1	26.8
COc1ccc(/C=C\c2cc(OC)c(OC)c(OC)c2)cc1O [COMBRETASTATIN A4]						0.0056	0.0048	0.0021	0.0265	0.0182
COc1cc([C@H]2C[C@]2(CO)C(=O)NCc2ccc(C)cc2)cc(OC)c1OC						60.7	> 100	57.8	56.1	94
CCOC(=O)C1(C(=O)NCc2ccc(C)cc2)CC1c1cc(OC)c(OC)c(OC)c1 (cis isomer)	29				> 100	18.7	> 100	33.2		
CCOC(=O)C1(C(=O)Nc2ccc(F)cc2)CC1c1cc(OC)c(OC)c(OC)c1 (cis isomer)					79.1	22.4	63.7	62.4		46.7
CCOC(=O)[C@@]1(C(=O)Nc2ccccc2)C[C@H]1c1cc(OC)c(OC)c(OC)c1						65.9	> 100	> 100	48.7	> 100
CCOC(=O)C1(C(=O)NCc2ccccc2)CC1c1cc(OC)c(OC)c(OC)c1 (cis isomer)						79.5	> 100	46.5	> 100	89.6
CCOC(=O)C1(C(=O)NCc2ccc(C)cc2)CC1c1cc(OC)c(OC)c(OC)c1 (trans isomer)	> 100	21.4		25.6	37.9					
COc1cc([C@@H]2C[C@@]2(CO)C(=O)Nc2ccccc2)cc(OC)c1OC						43.2	> 100	86.4	36.7	76.8
CCOC(=O)C1(C(=O)NCCc2cccc(F)c2)CC1c1cc(OC)c(OC)c(OC)c1 (cis isomer)	35.5			28.1	39.9	52.3	76.1			
CCOC(=O)C1(C(=O)Nc2ccccc2Cl)CC1c1cc(OC)c(OC)c(OC)c1 (stereo in doubt; trans)	66.7	18.5	14.2	76.4	48.8					
CCOC(=O)[C@]1(C(=O)NCc2ccc(C)cc2)C[C@@H]1c1cc(OC)c(OC)c(OC)c1						34.9	20.4	> 100	> 100	> 100
CCOC(=O)[C@]1(C(=O)Nc2ccccc2)C[C@H]1c1cc(OC)c(OC)c(OC)c1						37.3	> 100	> 100	> 100	> 100

Compound	IC50 ([1]; sw480) [µM]	IC50 ([2]; a549) [µM]	IC50 ([3]; k562) [µM]	IC50 ([4]; hela) [µM]	IC50 ([5]; qgy) [µM]	IC50 ([2]; Homo sapiens, A549, 48 h) [µM]	IC50 ([3]; Homo sapiens, K562, 48 h) [µM]	IC50 ([4]; Homo sapiens, HeLa, 48 h) [µM]	IC50 ([5]; Homo sapiens, QGY, 48 h) [µM]	IC50 ([1]; Homo sapiens, SW480, 48 h) [µM]
CCOC(=O)C1(C(=O)NCc2ccc(F)cc2)CC1c1cc(OC)c(OC)c(OC)c1 (stereo in doubt)						29.4	45.1	32.3	59.4	34.1
CCOC(=O)[C@@]1(C(=O)NCc2ccc(C)cc2)C[C@@H]1c1cc(OC)c(OC)c(OC)c1						> 100	> 100	> 100	> 100	> 100
CCOC(=O)C1(C(=O)Nc2ccccc2)CC1c1cc(OC)c(OC)c(OC)c1 (cis isomer)	49					31.5	> 100	> 100	59.3	
CCOC(=O)C1(C(=O)NCCc2ccc(F)cc2)CC1c1cc(OC)c(OC)c(OC)c1 (cis isomer)		49.3					> 100	58.1	> 100	75.1
CCOC(=O)C1(C(=O)Nc2ccc(OC)cc2)CC1c1cc(OC)c(OC)c(OC)c1 (cis isomer)						61.4	> 100	81.6	86.1	66.3
COc1cc([C@H]2C[C@@]2(CO)C(=O)Nc2ccccc2Cl)cc(OC)c1OC						> 100	> 100	> 100	> 100	> 100
CCOC(=O)C1(C(=O)NCc2ccc(OC)cc2)CC1c1cc(OC)c(OC)c(OC)c1 (cis isomer)						> 100	> 100	> 100	> 100	> 100
CCOC(=O)C1(C(=O)NCCc2ccc(F)cc2)CC1c1cc(OC)c(OC)c(OC)c1 (trans isomer)	40.3	> 100		35						
COc1cc([C@H]2C[C@]2(CO)C(=O)Nc2ccccc2Cl)cc(OC)c1OC						36.7	> 100	45.5	40.7	40.2
CCOC(=O)[C@@]1(C(=O)NCc2ccc(C)cc2)C[C@H]1c1cc(OC)c(OC)c(OC)c1						17.1	> 100	19.7	26.4	> 100
O=c1[nH]cc(F)c(=O)[nH]1 [FLUOROURACIL]						56	114	143	126	158
CCOC(=O)C1(C(=O)Nc2ccccc2[N+](=O)[O-])CC1c1cc(OC)c(OC)c(OC)c1 (stereo in doubt)						24.5	56.3	40.2	54.1	34.1
COc1cc([C@H]2C[C@@]2(CO)C(=O)NCc2ccc(C)cc2)cc(OC)c1OC						63.8	> 100	> 100	> 100	> 100
CCOC(=O)C1(C(=O)Nc2ccccc2)CC1c1cc(OC)c(OC)c(OC)c1 (trans isomer)	> 100	48.6			> 100					
CCOC(=O)C1(C(=O)NCc2ccccc2)CC1c1cc(OC)c(OC)c(OC)c1 (trans isomer)	> 100	> 100		76.3						
CCOC(=O)C1(C(=O)Nc2ccc(OC)cc2)CC1c1cc(OC)c(OC)c(OC)c1 (stereo in doubt)	> 100	> 100		> 100	> 100					
CCOC(=O)C1(C(=O)Nc2cccc([N+](=O)[O-])c2)CC1c1cc(OC)c(OC)c(OC)c1 (stereo in doubt; trans)	49.5	80.3		> 100						
